1 compound from ChEMBL document CHEMBL3997769, “Discovery and preclinical evaluation of 7-benzyl-N-(substituted)-pyrrolo[3,2-d]pyrimidin-4-amines as single agents with microtubule targeting effects along with triple-acting angiokinase inhibition as antitumor agents” (Bioorg Med Chem, 2017) can be followed below.

Calls of active or inactive are those of the source. The rule behind the calls is not given here.

For one assay, the system named is MDA-MB-435. The experiment in a line: Growth inhibition of human MDA-MB-435 cells incubated for 48 hrs by sulforhodamine B assay. In kind it is functional. The conditions noted are these: MDA-MB-435, 48 h.
The next assay relates to K562. The experiment in a line: Growth inhibition of human K562 cells incubated for 48 hrs by sulforhodamine B assay. Particulars: K562, 48 h. Type of assay: functional. (In SRB staining, fixed cells bind dye roughly in proportion to their protein.)
The next assay deals with NCI-H322M. Kind of assay: Growth inhibition of human NCI-H322M cells incubated for 48 hrs by sulforhodamine B assay. Type of assay: functional.
A further assay relates to PC-3. Kind of assay: Growth inhibition of human PC3 cells incubated for 48 hrs by sulforhodamine B assay. In kind it is functional. The conditions noted are these: PC-3, 48 h.
The next assay has as its system MDA-MB-231. Kind of assay: Growth inhibition of human MDA-MB-231 cells incubated for 48 hrs by sulforhodamine B assay. In kind it is functional. The conditions noted are these: MDA-MB-231, 48 h.
The subject of the next assay is OVCAR-8. Kind of assay: Growth inhibition of human OVCAR8 cells incubated for 48 hrs by sulforhodamine B assay. Type of assay: functional. Particulars: OVCAR-8, 48 h.
The test system of a further assay is RPMI-8226. Kind of assay: Growth inhibition of human RPMI8226 cells incubated for 48 hrs by sulforhodamine B assay. The conditions noted are these: RPMI-8226, 48 h. In kind it is functional.
Assay [1] in a line: Inhibition of bovine brain tubulin assembly preincubated for 15 mins followed by GTP addition measured for 20 mins by spectrophotometric method. Also noted: species or system Bos taurus.
For the next assay, the species on record is Bos taurus. The experiment in a line: Displacement of [3H]colchicine from bovine brain tubulin at 5 uM measured after 10 mins by liquid scintillation counting method relative to control. (Displacement assays read how much labelled ligand stays bound in the presence of the test substance.)
The next assay concerns COLO 205. Kind of assay: Growth inhibition of human COLO205 cells incubated for 48 hrs by sulforhodamine B assay. Type of assay: functional. Particulars: COLO 205, 48 h.
Another assay has as its system UACC-257. Kind of assay: Growth inhibition of human UACC257 cells incubated for 48 hrs by sulforhodamine B assay. In kind it is functional. Particulars: UACC-257, 48 h.
The test system of another assay is Hs-578T. The experiment in a line: Growth inhibition of human Hs578T cells incubated for 48 hrs by sulforhodamine B assay. Type of assay: functional.
In another assay the test system is BT-549. The experiment in a line: Growth inhibition of human BT549 cells incubated for 48 hrs by sulforhodamine B assay. In kind it is functional. The conditions noted are these: BT-549, 48 h.
Another assay concerns 4T1. The experiment in a line: Antitumor activity against luciferase/GFP-tagged mouse 4T1 cells implanted in Balb/cJ mouse assessed as reduction in lung metastasis at 50 mg/kg, ip administered three times weekly by fluorescence microscopic method. In kind it is functional, organism-based. In a few lines: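 Orthotopic 4T1-Luc2-GFP allograft in the mammary fat pad of female BALB/cJ mice; IP treatment in 5% Pharmasolve/5% Solutol HS in saline began one week after implantation. At study end, lungs were excised from mice euthanized under isoflurane and imaged with a GFP-filter fluorescence dissecting microscope; GFP-positive metastases per lung counted. n = 9-10.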

For the next assay, the system named is HCC 2998. The experiment in a line: Growth inhibition of human HCC2998 cells incubated for 48 hrs by sulforhodamine B assay. In kind it is functional. The conditions noted are these: HCC 2998, 48 h.
Another assay has as its system RXF 393. Kind of assay: Growth inhibition of human RXF393 cells incubated for 48 hrs by sulforhodamine B assay. In kind it is functional. Particulars: RXF 393, 48 h.
In the next assay the test system is SW-620. The experiment in a line: Growth inhibition of human SW620 cells incubated for 48 hrs by sulforhodamine B assay. Particulars: SW-620, 48 h. Type of assay: functional.
The next assay has as its system OVCAR-3. Kind of assay: Growth inhibition of human OVCAR3 cells incubated for 48 hrs by sulforhodamine B assay. In kind it is functional. The conditions noted are these: OVCAR-3, 48 h.
The subject of a further assay is HL-60(TB). Kind of assay: Growth inhibition of human HL-60(TB) cells incubated for 48 hrs by sulforhodamine B assay. Type of assay: functional. The conditions noted are these: HL-60, 48 h.
The subject of another assay is U-251. Kind of assay: Growth inhibition of human U251 cells incubated for 48 hrs by sulforhodamine B assay. Particulars: U-251, 48 h. In kind it is functional.
Another assay deals with ACHN. The experiment in a line: Growth inhibition of human ACHN cells incubated for 48 hrs by sulforhodamine B assay. Type of assay: functional.
Another assay relates to LOX IMVI. The experiment in a line: Growth inhibition of human LOXIMVI cells incubated for 48 hrs by sulforhodamine B assay. Type of assay: functional.

One may read the GI50 as the concentration that inhibits growth by half. Low readings indicate more potent growth inhibition, high ones less potent growth inhibition. The IC50 is the midpoint of a concentration-inhibition curve. One may read the inhibition as the share of the control response that was lost under treatment. A lower inhibition goes with a weak effect.

As to `COc1ccc(N(C)c2nc(C)nc3c(Cc4ccccc4)cn(C)c23)cc1.Cl`, the GI50 with MDA-MB-435 worked out at 0.0214 µM; in the assay on K562, 0.0337 µM; with NCI-H322M, 0.0736 µM; in the assay with PC-3, 0.0496 µM; with MDA-MB-231 it was 0.0637 µM; in the assay with OVCAR-8, 0.0491 µM. Also, the GI50 came to 0.0369 µM in the assay on RPMI-8226; 0.0263 µM in the assay with COLO 205; 0.0782 µM in the assay on UACC-257; 0.0623 µM in the assay with Hs-578T; 0.0482 µM with BT-549; 0.0711 µM with HCC 2998. The GI50 was 0.0254 µM in the assay on RXF 393; 0.0384 µM in the assay on SW-620; 0.0352 µM in the assay on OVCAR-3; 0.0268 µM in the assay on HL-60(TB); 0.0443 µM in the assay with U-251; 0.172 µM with ACHN. Further, in the assay with LOX IMVI, the GI50 stood at 0.0588 µM. Further, the IC50 in [1] stood at 0.48 µM. The compound also came in with an inhibition in the assay filed under Bos taurus of 92%. Further, in the assay with 4T1, the outcome was Active.
